From ChEMBL document CHEMBL1151442, “Genetic and phenotypic identification of fusidic acid-resistant mutants with the small-colony-variant phenotype in Staphylococcus aureus” (2007)
Values after ≈ are worked out from the molar mass of the structure shown.

Tests used:
Type in all cases: functional
Staphylococcus aureus [1] = experiment: Antibacterial activity against kanamycin-resistant and fusidic acid-susceptible Staphylococcus aureus AH296 harboring Gly664Ala mutation in fusA gene after 18 to 24 hrs by Etest strip assay
Method in brief: (§1)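 Etest MIC: a single colony was suspended in 0.9% NaCl to 0.5 McFarland and swabbed over Mueller-Hinton agar. The strip was applied and plates were incubated at 37°C for 18 to 24 h until an SCV lawn grew.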

Staphylococcus aureus [2] = experiment: Antibacterial activity against kanamycin-resistant and fusidic acid-susceptible Staphylococcus aureus AH298 harboring Gly664Val mutation in fusA gene after 18 to 24 hrs by Etest strip assay; method in brief: as §1
Staphylococcus aureus [3] = experiment: Antibacterial activity against kanamycin-resistant and fusidic acid-susceptible Staphylococcus aureus AH416 harboring deletion of nucleotide 395-398 in rplF gene after 18 to 24 hrs by Etest strip assay; method in brief: as §1
Staphylococcus aureus [4] = experiment: Antibacterial activity against fusidic acid-resistant Staphylococcus aureus AH207 harboring Thr385Asn mutation in fusA gene after 18 to 24 hrs by Etest strip assay
Method in brief: (§2)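 Mutants of lab strain 8325-4 were selected on LA with FA 2 μg/ml for 48 h at 37°C and purified on selective medium. For the MIC, one colony was suspended in 0.9% NaCl to 0.5 McFarland and swabbed onto Mueller-Hinton agar. An Etest strip was applied and plates were incubated at 37°C for 18–24 h until the lawn was evident.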

Staphylococcus aureus [5] = experiment: Antibacterial activity against fusidic acid-resistant Staphylococcus aureus AH204 harboring deletion of nucleotide 203-231 in rplF gene after 18 to 24 hrs by Etest strip assay; method in brief: as §2
Staphylococcus aureus [6] = experiment: Antibacterial activity against fusidic acid-resistant Staphylococcus aureus AH196 harboring Pro406Leu mutation in fusA gene after 18 to 24 hrs by Etest strip assay; method in brief: as §2
Staphylococcus aureus [7] = experiment: Antibacterial activity against fusidic acid-resistant Staphylococcus aureus AH201 harboring Gly452Cys mutation in fusA after 18 to 24 hrs by Etest strip assay; method in brief: as §2
Staphylococcus aureus [8] = experiment: Antibacterial activity against fusidic acid-resistant Staphylococcus aureus AH190 harboring Arg464His mutation in fusA gene after 18 to 24 hrs by Etest strip assay; method in brief: as §2
Staphylococcus aureus [9] = experiment: Antibacterial activity against fusidic acid-resistant Staphylococcus aureus AH202 harboring CTG start codon at nucleotide 1 in rplF gene after 18 to 24 hrs by Etest strip assay; method in brief: as §2
Staphylococcus aureus [10] = experiment: Antibacterial activity against kanamycin-susceptible wild type Staphylococcus aureus AH001 after 18 to 24 hrs by Etest strip assay
Method in brief: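 The inoculum was a single colony suspended in 0.9% NaCl to 0.5 McFarland and swabbed over a Mueller-Hinton agar plate. An Etest gradient strip was then applied, and the plate was incubated at 37°C for 18 to 24 h until lawn growth was evident. MIC was read from the strip following the manufacturer's instructions.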

Staphylococcus aureus [11] = experiment: Antibacterial activity against kanamycin-resistant Staphylococcus aureus AH336 (SCV-8) harboring His438Asn mutation in fusA gene after 18 to 24 hrs by Etest strip assay
Method in brief: (§3)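 SCVs of a Rifr 8325-4 derivative were selected on LA with KAN at 8, 16 or 24 μg/ml for 48 h at 37°C. They were purified at the same KAN level and screened on LA plus FA 1 μg/ml.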

Staphylococcus aureus [12] = experiment: Antibacterial activity against kanamycin-resistant Staphylococcus aureus AH332 (SCV-4) harboring Ala655Glu mutation in fusA gene after 18 to 24 hrs by Etest strip assay; method in brief: as §3
Staphylococcus aureus [13] = experiment: Antibacterial activity against kanamycin-resistant Staphylococcus aureus AH329 (SCV-1) harboring Arg659Cys mutation in fusA gene after 18 to 24 hrs by Etest strip assay; method in brief: as §3
Staphylococcus aureus [14] = experiment: Antibacterial activity against kanamycin-resistant Staphylococcus aureus AH347 (SCV-19) harboring Arg659Ser mutation in fusA gene after 18 to 24 hrs by Etest strip assay; method in brief: as §3
Staphylococcus aureus [15] = experiment: Antibacterial activity against kanamycin-resistant Staphylococcus aureus AH380 (SCV-52) harboring -1 frameshift mutation at nucleotide 158 in rplF gene after 18 to 24 hrs by Etest strip assay; method in brief: as §3
Staphylococcus aureus [16] = experiment: Antibacterial activity against kanamycin-resistant Staphylococcus aureus AH352 (SCV-24) harboring -1 frameshift mutation at nucleotide 106 in rplF gene after 18 to 24 hrs by Etest strip assay; method in brief: as §3
Staphylococcus aureus [17] = experiment: Antibacterial activity against kanamycin-resistant Staphylococcus aureus AH377 (SCV-49) harboring +1 frameshift mutation at nucleotide 23 in rplF gene after 18 to 24 hrs by Etest strip assay; method in brief: as §3
Staphylococcus aureus [18] = experiment: Antibacterial activity against kanamycin-resistant Staphylococcus aureus AH370 (SCV-42) harboring TAA stop codon at nucleotide 229 in rplF gene after 18 to 24 hrs by Etest strip assay; method in brief: as §3
Staphylococcus aureus [19] = experiment: Antibacterial activity against kanamycin-resistant Staphylococcus aureus AH374 (SCV-46) harboring -5 frameshift mutation at nucleotide 236-240 in rplF gene after 18 to 24 hrs by Etest strip assay; method in brief: as §3
Staphylococcus aureus [20] = experiment: Antibacterial activity against kanamycin-resistant Staphylococcus aureus AH358 (SCV-30) harboring -1 frameshift mutation at nucleotide 423 in rplF gene after 18 to 24 hrs by Etest strip assay; method in brief: as §3
Staphylococcus aureus [21] = experiment: Antibacterial activity against kanamycin-resistant Staphylococcus aureus AH339 (SCV-11) harboring -1 frameshift mutation at nucleotide 144 in rplF gene after 18 to 24 hrs by Etest strip assay; method in brief: as §3
Staphylococcus aureus [22] = experiment: Antibacterial activity against kanamycin-resistant Staphylococcus aureus AH384 (SCV-56) harboring -1 frameshift mutation at nucleotide 221 in rplF gene after 18 to 24 hrs by Etest strip assay; method in brief: as §3
Staphylococcus aureus [23] = experiment: Antibacterial activity against kanamycin-resistant Staphylococcus aureus AH378 (SCV-50) harboring -1 frameshift mutation at nucleotide 221 in rplF gene after 18 to 24 hrs by Etest strip assay; method in brief: as §3
Staphylococcus aureus [24] = experiment: Antibacterial activity against kanamycin-resistant Staphylococcus aureus AH360 (SCV-32) harboring ATA start codon at nucleotide 3 in rplF gene after 18 to 24 hrs by Etest strip assay; method in brief: as §3
Staphylococcus aureus [25] = experiment: Antibacterial activity against kanamycin-resistant Staphylococcus aureus AH362 (SCV-34) harboring TAA stop codon at nucleotide 282 in rplF gene after 18 to 24 hrs by Etest strip assay; method in brief: as §3
Staphylococcus aureus [26] = experiment: Antibacterial activity against kanamycin-resistant Staphylococcus aureus AH330 (SCV-2) harboring -1 frameshift mutation at nucleotide 423 in rplF gene after 18 to 24 hrs by Etest strip assay; method in brief: as §3
Staphylococcus aureus [27] = experiment: Antibacterial activity against kanamycin-resistant Staphylococcus aureus AH390 (SCV-62) harboring +1 frameshift mutation at nucleotide 84 in rplF gene after 18 to 24 hrs by Etest strip assay; method in brief: as §3
Staphylococcus aureus [28] = experiment: Antibacterial activity against kanamycin-resistant and fusidic acid-susceptible Staphylococcus aureus AH421 harboring Pro404Arg mutation in fusA gene after 18 to 24 hrs by Etest strip assay; method in brief: as §1
Staphylococcus aureus [29] = experiment: Antibacterial activity against kanamycin-resistant and fusidic acid-susceptible Staphylococcus aureus AH288 harboring Gly617Asp mutation in fusA gene after 18 to 24 hrs by Etest strip assay; method in brief: as §1
Staphylococcus aureus [30] = experiment: Antibacterial activity against kanamycin-resistant and fusidic acid-susceptible Staphylococcus aureus AH294 harboring Gly628Val mutation in fusA gene after 18 to 24 hrs by Etest strip assay; method in brief: as §1
Staphylococcus aureus [31] = experiment: Antibacterial activity against kanamycin-resistant and fusidic acid-susceptible Staphylococcus aureus AH287 harboring Ala655Glu mutation in fusA gene after 18 to 24 hrs by Etest strip assay; method in brief: as §1

| Compound | MIC (Staphylococcus aureus [1]) [mg/L] | MIC (Staphylococcus aureus [2]) [mg/L] | MIC (Staphylococcus aureus [3]) [mg/L] | MIC (Staphylococcus aureus [4]) [mg/L] | MIC (Staphylococcus aureus [5]) [mg/L] | MIC (Staphylococcus aureus [6]) [mg/L] | MIC (Staphylococcus aureus [7]) [mg/L] | MIC (Staphylococcus aureus [8]) [mg/L] | MIC (Staphylococcus aureus [9]) [mg/L] | MIC (Staphylococcus aureus [10]) [mg/L] | MIC (Staphylococcus aureus [11]) [mg/L] | MIC (Staphylococcus aureus [12]) [mg/L] | MIC (Staphylococcus aureus [13]) [mg/L] | MIC (Staphylococcus aureus [14]) [mg/L] | MIC (Staphylococcus aureus [15]) [mg/L] | MIC (Staphylococcus aureus [16]) [mg/L] | MIC (Staphylococcus aureus [17]) [mg/L] | MIC (Staphylococcus aureus [18]) [mg/L] | MIC (Staphylococcus aureus [19]) [mg/L] | MIC (Staphylococcus aureus [20]) [mg/L] | also measured |
| --- | --- | --- | --- | --- | --- | --- | --- | --- | --- | --- | --- | --- | --- | --- | --- | --- | --- | --- | --- | --- | --- |
| CC(=O)O[C@H]1C[C@@]2(C)[C@@H](C[C@@H](O)[C@H]3[C@@]4(C)CC[C@@H](O)[C@@H](C)[C@@H]4CC[C@@]32C)/C1=C(\CCC=C(C)C)C(=O)O [FUSIDIC ACID] | 3 (≈ 5.81 µM) | 6 (≈ 11.6 µM) | 48 (≈ 92.9 µM) | 4 (≈ 7.74 µM) | 4 (≈ 7.74 µM) | 6 (≈ 11.6 µM) | 12 (≈ 23.2 µM) | 6 (≈ 11.6 µM) | 4 (≈ 7.74 µM) | 0.125 (≈ 0.242 µM) | 8 (≈ 15.5 µM) | 12 (≈ 23.2 µM) | 12 (≈ 23.2 µM) | 12 (≈ 23.2 µM) | 6 | 4 | 4 | 8 (≈ 15.5 µM) | 8 | 12 | MIC (Staphylococcus aureus [21]): 6 mg/L; MIC (Staphylococcus aureus [22]): 24 mg/L; MIC (Staphylococcus aureus [23]): 8 mg/L; MIC (Staphylococcus aureus [24]): 24 mg/L (≈ 46.4 µM); MIC (Staphylococcus aureus [25]): 12 mg/L (≈ 23.2 µM); MIC (Staphylococcus aureus [26]): 12 mg/L; MIC (Staphylococcus aureus [27]): 16 mg/L; MIC (Staphylococcus aureus [28]): 3 mg/L (≈ 5.81 µM); MIC (Staphylococcus aureus [29]): 6 mg/L (≈ 11.6 µM); MIC (Staphylococcus aureus [30]): 2 mg/L (≈ 3.87 µM); MIC (Staphylococcus aureus [31]): 12 mg/L (≈ 23.2 µM) |
| NC[C@H]1O[C@H](O[C@H]2[C@H](O)[C@@H](O[C@H]3O[C@H](CO)[C@@H](O)[C@H](N)[C@H]3O)[C@H](N)C[C@@H]2N)[C@H](O)[C@@H](O)[C@@H]1O [KANAMYCIN] | 16 (≈ 33 µM) | 32 (≈ 66 µM) | 256 (≈ 528 µM) | 3 (≈ 6.19 µM) | 8 (≈ 16.5 µM) | 3 (≈ 6.19 µM) | 6 (≈ 12.4 µM) | 4 (≈ 8.26 µM) | 8 (≈ 16.5 µM) | 1.5 (≈ 3.1 µM) | 16 (≈ 33 µM) | 12 (≈ 24.8 µM) | 12 (≈ 24.8 µM) | 12 (≈ 24.8 µM) | 4 | 6 | 6 | 8 (≈ 16.5 µM) | 32 | 48 | MIC (Staphylococcus aureus [21]): 64 mg/L; MIC (Staphylococcus aureus [22]): 128 mg/L; MIC (Staphylococcus aureus [23]): 16 mg/L; MIC (Staphylococcus aureus [24]): 96 mg/L (≈ 198 µM); MIC (Staphylococcus aureus [25]): 128 mg/L (≈ 264 µM); MIC (Staphylococcus aureus [26]): 128 mg/L; MIC (Staphylococcus aureus [27]): 256 mg/L; MIC (Staphylococcus aureus [28]): 8 mg/L (≈ 16.5 µM); MIC (Staphylococcus aureus [29]): 16 mg/L (≈ 33 µM); MIC (Staphylococcus aureus [30]): 16 mg/L (≈ 33 µM); MIC (Staphylococcus aureus [31]): 16 mg/L (≈ 33 µM) |
| CN[C@@H]1[C@H](O[C@H]2[C@H](O[C@H]3[C@H](O)[C@@H](O)[C@H](N=C(N)N)[C@@H](O)[C@@H]3N=C(N)N)O[C@@H](C)[C@]2(O)C=O)O[C@@H](CO)[C@H](O)[C@H]1O [STREPTOMYCIN] | 8 (≈ 13.8 µM) | 6 (≈ 10.3 µM) | 256 (≈ 440 µM) | 12 (≈ 20.6 µM) | 24 (≈ 41.3 µM) | 8 (≈ 13.8 µM) | 8 (≈ 13.8 µM) | 8 (≈ 13.8 µM) | 16 (≈ 27.5 µM) | 3 (≈ 5.16 µM) | 12 (≈ 20.6 µM) | 12 (≈ 20.6 µM) | 24 (≈ 41.3 µM) | 32 (≈ 55 µM) | 24 | 24 | 24 | 24 (≈ 41.3 µM) | 96 | 64 | MIC (Staphylococcus aureus [21]): 128 mg/L; MIC (Staphylococcus aureus [22]): 256 mg/L; MIC (Staphylococcus aureus [23]): 256 mg/L; MIC (Staphylococcus aureus [24]): 192 mg/L (≈ 330 µM); MIC (Staphylococcus aureus [25]): 256 mg/L (≈ 440 µM); MIC (Staphylococcus aureus [26]): 96 mg/L; MIC (Staphylococcus aureus [27]): 64 mg/L; MIC (Staphylococcus aureus [28]): 12 mg/L (≈ 20.6 µM); MIC (Staphylococcus aureus [29]): 32 mg/L (≈ 55 µM); MIC (Staphylococcus aureus [30]): 8 mg/L (≈ 13.8 µM); MIC (Staphylococcus aureus [31]): 48 mg/L (≈ 82.5 µM) |
